Assay: Toxicity liver stage against HepG2, at 10uM
Assay type: cell-based
Set-up: test concentration 10 uM, cell line HepG2-A16-CD81EGFP
Conditions: human, HepG2-A16-CD81EGFP cells; read-out: INHIBITION
Procedure, shortened: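 Uninfected HepG2-A16-CD81EGFP cells, 3 × 10^3 per well, 1536-well, plated on prespotted compound at 10 μM final, parasite-free screening media added to match infected plates; puromycin 10 μM positive, DMSO 0.5% negative; run in parallel with 48 h PbLuc assay at 37 °C, 5% CO2; viability by CellTiter-Glo luminescence, normalized to controls.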

SMILES | cytotoxicity at 10 µM
Cc1ccccc1CC1(C(=O)O)CCCN(c2ncccn2)C1 (stereo unspecified) | 1.25%
COCCn1ccnc1-c1cc(CN2CCCCC2)cs1 | -151%
CSCc1noc(CNC(=O)C2CCN(C(C)C)CC2)n1 | -2.86%
O=C(c1ccc(C2CCCN2)s1)N1CCN2CCC1CC2 (stereo unspecified) | -8.52%
Cc1cnc(C)c(N2CCC(c3nccn3Cc3cscn3)CC2)n1 | 1.89%
CCOCc1nc2c(c(NC(COC)c3ccccn3)n1)CCNCC2 (stereo unspecified) | -3.21%
CCN(C)[C@H]1CN(C(=O)c2cccc(N3CCS(=O)(=O)CC3)c2)C[C@@H]1O | -5.62%
O=C(CCN1CCCO1)N1CC[C@@H](c2ccc3ccccc3c2)[C@H](O)C1 | -1.04%
O=C(CCc1cc2n(n1)CCCNC2)NCCS(=O)(=O)N1CCCC1 | 0.698%
Cc1nc(CN(Cc2cccnc2)Cc2ccsc2)c[nH]1 | 0.935%
COC(C)(C)CC(C)NCc1cn2ccccc2n1 (stereo unspecified) | -3.48%
OC1CCN(c2ccnc(NCCN3CCc4ccccc4C3)n2)C1 (stereo unspecified) | -11.8%
CCOCCn1c(=O)[nH]c2cc(C(=O)N(C)Cc3ccno3)ccc21 | -1.79%
CCN(CC)Cc1cc(C(=O)N2CCC3(CCN(C)CC3)C2)c(C)o1 | 4.92%
O=S(=O)(Nc1ccc2c(c1)OCCO2)N1CCCCC1 | 3.96%
CCc1cc(N2CCCNCC2)n2nc(C)c(C)c2n1 | 4.46%
COc1ccccc1OC1(C(=O)O)CCN(c2nccnc2C)CC1 | -10.4%
CN1CCC(CCNC(=O)c2ccc(N(C)S(C)(=O)=O)cc2Cl)CC1 | -10.1%
Cc1cc(C)n(CC2CN(CC(=O)N3CCC3)CCO2)n1 (stereo unspecified) | -10.7%

SMILES | cytotoxicity at 10 µM
Cc1cnn(CCNCC(=O)NC(C)c2ccc3c(c2)OCCO3)c1 (stereo unspecified) | -1.58%
COc1cc(C)nc(N2CCN(C(=O)c3cccc(C#N)c3)CC2)n1 | -3.54%
NC(=O)C1CCN(C(=O)NCc2ccc(-c3ccn[nH]3)cc2)CC1 | -1.73%
CCN(Cc1ccc2c(c1)OCCO2)C(=O)NCCc1cnn(C)c1 | -3.72%
CS(=O)(=O)NC(=O)c1nnn(-c2ccccc2)c1C1CC1 | -7.09%
Cc1noc(C2CCCN(C(=O)CCCNc3ncccn3)C2)n1 (stereo unspecified) | -3.92%
CC(=O)N1CCN(C(=O)CCn2c(C)nc3ccccc3c2=O)CC1 | -4.81%
CCC(=O)Nc1ccc2c(ccn2CC(=O)N(CC)CC)c1 | -12.2%
Cc1nn(C)c(Cl)c1C1CCCN1Cc1ccccn1 (stereo unspecified) | -0.459%
COc1ccc(C(=O)N2CCCC(n3cncn3)C2)nn1 (stereo unspecified) | 5.58%
Cc1c(F)cc(C(=O)O)cc1S(=O)(=O)Nc1ccc(F)c(C#N)c1 | -6.02%
Cc1nnc(CN2CCCC(c3cc(C(N)=O)[nH]n3)C2)o1 (stereo unspecified) | -7.32%
CCN(Cc1ccc(OC)c(F)c1)C(=O)c1ccc(C)[nH]c1=O | -8.08%
Cc1ccc(OCCNC(=O)C(C)n2cncn2)cc1 (stereo unspecified) | -3.53%
COc1ccc(COCC(O)CNC(=O)c2cccnc2)cc1 (stereo unspecified) | 7.94%
Cc1cccc(C(=O)NCc2ccc(N3CCCCC3)nc2)n1 | 4.26%
O=C(COCC1CC1)N1CCCC(n2cccn2)C1 (stereo unspecified) | 4.6%
O=C(CCOc1cccc(F)c1)N1CCCC(n2cncn2)C1 (stereo unspecified) | -0.192%
Cn1cnnc1C1CCCN(C(=O)c2ccccc2Cl)C1 (stereo unspecified) | 3.59%

SMILES | cytotoxicity at 10 µM
CCOc1ncccc1C(=O)N(C)Cc1ncc(C)c(OC)c1C | 3.06%
Cc1n[nH]c(C)c1NC(=O)CN1CCOC(Cn2cccn2)C1 (stereo unspecified) | -2.82%
O=C1CC[C@@H]2[C@@H](CCN2Cc2ccncc2)N1c1ccccc1 | -1.88%
O=C([C@H]1CN(CCc2ccccc2)C[C@H]2OCC[C@@H]12)N1CCCO1 | -9.49%
Cn1ncc2c1CN(Cc1ccc(F)cc1)CC2COCC1CC1 (stereo unspecified) | 9.55%
CN(C)C(=O)Cn1c2c(ccc1=O)CC(NCc1ccoc1)CC2 (stereo unspecified) | 16.5%
CS(=O)(=O)NCc1cnc2n1CCN(Cc1cccs1)CC2 | 3.04%
O=C(c1ccno1)N1CCO[C@@H]2CC(COCc3ccccn3)C[C@H]21 (stereo partly specified) | -103%
Cc1ccc(S(=O)(=O)NCC(C)(C)N)c(F)c1 | 7.42%
CNC(=O)CN1CCC2(CCCN(CC3CCOC3)C2)CC1 (stereo unspecified) | -107%
Cc1ccc(CS(=O)(=O)N2Cc3c(CN(C)C)nn(C)c3C2)cc1 | -98.2%
CC1=N[C@@]2(CC[C@@H]3CN(Cc4ccc(C)cc4)C[C@@H]32)C(=O)N1CC1CC1 | 1.7%
Cc1ccc(CN2CCc3c(C(=O)N(C)C)nn(C)c3C2)s1 | -12.4%
CN(C)[C@@H]1CN(C(=O)CCc2ccccc2)[C@@H]2CCCO[C@H]12 | -3.02%
CC(C)N1CCC(c2nc3ccc(-c4ccnn4C)cn3n2)CC1 | 14.9%
CC(C)NC(=O)C1c2c(ncn2C(C)C)CCN1Cc1ccccc1 (stereo unspecified) | 0.167%
COCC1N(C(=O)Nc2ccccc2)C2CCC1(O)CC2 (stereo unspecified) | 3.15%
CN1[C@@H]2CC[C@H]1CN(C(=O)c1sccc1S(N)(=O)=O)CC2 | 1.95%
